Usually IC50 stands for the concentration that inhibits the measured activity by half. The inhibition is the share of the control response that was lost under treatment.

The nature of assay [1]: Inhibition of Saccharomyces cerevisiae alpha-glucosidase using para-nitrophenyl-alpha-D-glucopyranoside as substrate preincubated for 5 mins followed by substrate addition and measured after 5 mins. The method in brief: (§1)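 Baker's yeast α-glucosidase (EC 3.2.1.20) in 100 mM phosphate buffer, pH 6.8. Compounds came from 5 mg/mL DMSO stocks and were incubated with enzyme for 5 min. p-Nitrophenyl-α-D-glucopyranoside (5 mM solution) was then added and incubated for 5 min, and absorbance read at 405 nm. Blanks with buffer in place of substrate gave background; acarbose served as positive control.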

A further assay has as its system Saccharomyces cerevisiae. Put plainly: Inhibition of Saccharomyces cerevisiae alpha-glucosidase using para-nitrophenyl-alpha-D-glucopyranoside as substrate preincubated for 5 mins followed by substrate addition and measured after 5 mins relative to control. More on the design: concentration or dose not given beside the values. The method in brief:
as §1

As to `O=C(N/N=C\c1ccc(O)cc1)c1ccc2ncccc2c1`, the IC50 in assay [1] (read-out: IC50) was determined as 23.5 µM. For `O=C(N/N=C\c1cccc([N+](=O)[O-])c1)c1ccc2ncccc2c1`, the IC50 entry in assay [1] is listed as “Not Active”. The inhibition in the assay on Saccharomyces cerevisiae is less than 50%. Turning to `O=C(N/N=C\c1ccccc1O)c1ccc2ncccc2c1`, in assay [1] (read-out: IC50), the IC50 amounted to 13.2 µM. Regarding `O=C(N/N=C\c1ccc(O)cc1O)c1ccc2ncccc2c1`, the IC50 in assay [1] (read-out: IC50) was 14.1 µM. Regarding `O=C(N/N=C\c1ccc([N+](=O)[O-])cc1)c1ccc2ncccc2c1`, the IC50 entry in assay [1] is recorded as “Not Active”. This compound also yielded an inhibition with Saccharomyces cerevisiae of less than 50%. Turning to `COc1ccc(/C=N\NC(=O)c2ccc3ncccc3c2)cc1O`, the IC50 in assay [1] (read-out: IC50) was 14.4 µM. As for `O=C(N/N=C\c1ccncc1)c1ccc2ncccc2c1`, in assay [1], the IC50 result is “Not Active”. The compound further showed an inhibition in the assay on Saccharomyces cerevisiae of less than 50%. Take `O=C(N/N=C\c1ccccc1F)c1ccc2ncccc2c1`: the IC50 in assay [1] (read-out: IC50) amounted to 7.4 µM. For the compound `COc1ccc(/C=N\NC(=O)c2ccc3ncccc3c2)cc1`, the IC50 result in assay [1] was “Not Active”. The compound further came in with an inhibition in the assay with Saccharomyces cerevisiae of less than 50%. `O=C(N/N=C\c1ccco1)c1ccc2ncccc2c1`: the IC50 in assay [1] (read-out: IC50) is 28.6 µM. Same read-out and setting: to `O=C(N/N=C\c1ccc(F)cc1)c1ccc2ncccc2c1` belongs 28.9 µM.

For `COc1cccc(/C=N\NC(=O)c2ccc3ncccc3c2)c1`, the IC50 result in assay [1] is “Not Active”. This compound also returned an inhibition with Saccharomyces cerevisiae of less than 50%.

Regarding `O=C(N/N=C\c1ccccn1)c1ccc2ncccc2c1`, in assay [1] (read-out: IC50), the IC50 turned out to be 38.4 µM. On the same count and under the same terms, the result for `COc1ccc(O)c(/C=N\NC(=O)c2ccc3ncccc3c2)c1` reads 18.4 µM; that for `O=C(N/N=C\c1cccc(F)c1)c1ccc2ncccc2c1`, 48.2 µM. On to `Cc1cccc(C)c1/C=N\NC(=O)c1ccc2ncccc2c1`, for which the IC50 result in assay [1] was “Not Active”. The inhibition in the assay with Saccharomyces cerevisiae is less than 50%.

As for `O=C(N/N=C\c1cccs1)c1ccc2ncccc2c1`, in assay [1] (read-out: IC50), the IC50 amounted to 35.7 µM.

Consider `O=C(N/N=C\c1ccccc1[N+](=O)[O-])c1ccc2ncccc2c1`, for which, in assay [1] (read-out: IC50), the IC50 was 37.6 µM.

Turning to `O=C(N/N=C\c1cccc(O)c1)c1ccc2ncccc2c1`, the IC50 in assay [1] (read-out: IC50) came out at 48.5 µM.

For `O=C(N/N=C\c1cccnc1)c1ccc2ncccc2c1`, the IC50 result in assay [1] is “Not Active”. Further, the inhibition in the assay on Saccharomyces cerevisiae is less than 50%. Turning to `O=C(N/N=C\c1cc(O)ccc1O)c1ccc2ncccc2c1`, in assay [1] (read-out: IC50), the IC50 was 12.4 µM. On the same count and under the same terms, the result for `COc1ccc(/C=N\NC(=O)c2ccc3ncccc3c2)c(O)c1` reads 21.6 µM. With `COc1ccc(/C=N\NC(=O)c2ccc3ncccc3c2)cc1OC`, the IC50 result in assay [1] is given as “Not Active”. In the assay with Saccharomyces cerevisiae, the inhibition is less than 50%.

For `O=C(N/N=C\c1ccc(O)c(O)c1)c1ccc2ncccc2c1`, the IC50 in assay [1] (read-out: IC50) was determined as 6.2 µM. On the same count and under the same terms, the result for `O=C(N/N=C\c1cccc(O)c1O)c1ccc2ncccc2c1` reads 9.4 µM.

The values above are taken from ChEMBL document CHEMBL4393737, “Synthesis of quinoline derivatives as diabetic II inhibitors and molecular docking studies” (Bioorg Med Chem, 2019).
